According to ChEMBL document CHEMBL4346684, “Synthesis and structure-bactericidal activity relationships of non-ketolides: 9-Oxime clarithromycin 11,12-cyclic carbonate featured with three-to eight-atom-length spacers at 3-OH” (Eur J Med Chem, 2019):
Values after ≈ are worked out from the molar mass of the structure shown. Active and inactive are the calls of the source. The calls are words filed in the database; no cut-off is given here.

Tests used:
Streptococcus pneumoniae [1] = experiment: Antimicrobial activity against erythromycin-susceptible Streptococcus pneumoniae ATCC 49619 incubated in CAMHB medium for 20 to 24 hrs by two-fold microbroth dilution method; format: functional
Streptococcus pneumoniae [2] = experiment: Antimicrobial activity against mef-encoded erythromycin resistant Streptococcus pneumoniae PU09 incubated in CAMHB medium for 20 to 24 hrs by two-fold microbroth dilution method; format: functional
Streptococcus pneumoniae [3] = experiment: Bactericidal activity against erythromycin-susceptible Streptococcus pneumoniae ATCC 49619 assessed as reduction in colony formation incubated in CAMHB medium for 20 to 24 hrs followed by 24 hrs subculturing in the medium without test compound; format: functional
Streptococcus pneumoniae [4] = experiment: Ratio of MBC to MIC for erythromycin-susceptible Streptococcus pneumoniae ATCC 49619; format: functional
Streptococcus pneumoniae [5] = experiment: Bactericidal activity against mef-encoded erythromycin resistant Streptococcus pneumoniae PU09 assessed as reduction in colony formation incubated in CAMHB medium for 20 to 24 hrs followed by 24 hrs subculturing in the medium without test compound; format: functional
Streptococcus pneumoniae [6] = experiment: Ratio of MBC to MIC for mef-encoded erythromycin resistant Streptococcus pneumoniae PU09; format: functional
Streptococcus pyogenes [7] = experiment: Antimicrobial activity against inducibly erythromycin resistant Streptococcus pyogenes 01-968 expressing i-ermA incubated in CAMHB medium for 20 to 24 hrs by two-fold microbroth dilution method; format: functional
Streptococcus pyogenes [8] = experiment: Bactericidal activity against inducibly erythromycin resistant Streptococcus pyogenes 01-968 expressing i-ermA assessed as reduction in colony formation incubated in CAMHB medium for 20 to 24 hrs followed by 24 hrs subculturing in the medium without test compound; format: functional
Streptococcus pyogenes [9] = experiment: Ratio of MBC to MIC for inducibly erythromycin resistant Streptococcus pyogenes 01-968 expressing i-ermA; format: functional
Staphylococcus aureus [10] = experiment: Antimicrobial activity against constitutively erythromycin resistant and methicillin resistant Staphylococcus aureus PU20 expressing c-ermC incubated in CAMHB medium for 20 hrs by two-fold microbroth dilution method; format: functional; settings: PU20, 20 h
How it was run: (§1)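 Purified fresh Staphylococcus isolate at about 5×10^5 CFU/ml final in CAMHB, 35 °C for 20 h. Each run included ATCC strains and reference antibiotics as QC, plus an antibiotic-free growth control.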

Staphylococcus aureus [11] = experiment: Bactericidal activity against constitutively erythromycin resistant and methicillin-resistant Staphylococcus aureus PU20 expressing c-ermC assessed as reduction in colony formation incubated in CAMHB medium for 20 hrs followed by 24 hrs subculturing in the medium without test compound; format: functional
Staphylococcus aureus [12] = experiment: Ratio of MBC to MIC for constitutively erythromycin resistant and methicillin-resistant Staphylococcus aureus PU20 expressing c-ermC; format: functional
Staphylococcus aureus [13] = experiment: Antimicrobial activity against inducibly erythromycin-resistant and methicillin resistant Staphylococcus aureus PU32 expressing i-ermA incubated in CAMHB medium for 20 hrs by two-fold microbroth dilution method; format: functional; settings: PU32, 20 h; how it was run: as §1
Staphylococcus aureus [14] = experiment: Bactericidal activity against inducibly erythromycin-resistant and methicillin resistant Staphylococcus aureus PU32 expressing i-ermA assessed as reduction in colony formation incubated in CAMHB medium for 20 hrs followed by 24 hrs subculturing in the medium without test compound; format: functional
Moraxella catarrhalis [15] = experiment: Antimicrobial activity against erythromycin-susceptible Moraxella catarrhalis 13L332 incubated in CAMHB medium for 20 hrs by two-fold microbroth dilution method; format: functional; settings: 13L332, 20 h
How it was run: (§2)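 Clinical isolates and ATCC strains, purified by plate activation and used fresh; inoculum about 5×10^5 CFU/ml final. Grown in CAMHB at 35 °C for 20 h.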

Moraxella catarrhalis [16] = experiment: Bactericidal activity against erythromycin-susceptible Moraxella catarrhalis 13L332 assessed as reduction in colony formation incubated in CAMHB medium for 20 hrs followed by 24 hrs subculturing in the medium without test compound; format: functional
Moraxella catarrhalis [17] = experiment: Ratio of MBC to MIC for erythromycin-susceptible Moraxella catarrhalis 13L332; format: functional
Streptococcus pneumoniae [18] = experiment: Antimicrobial activity against constitutively erythromycin resistant Streptococcus pneumoniae PU27 expressing c-erm incubated in CAMHB medium for 20 to 24 hrs by two-fold microbroth dilution method; format: functional
How it was run: (§3)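 Purified fresh Streptococcus isolate at about 5×10^5 CFU/ml final in CAMHB with 5% horse serum, 35 °C for 20–24 h. […] Each run included ATCC strains and reference antibiotics as QC, plus an antibiotic-free growth control.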

Streptococcus pyogenes [19] = experiment: Antimicrobial activity against constitutively erythromycin resistant Streptococcus pyogenes A2 expressing c-erm incubated in CAMHB medium for 20 to 24 hrs by two-fold microbroth dilution method; format: functional; how it was run: as §3
Streptococcus pyogenes [20] = experiment: Antimicrobial activity against erythromycin-susceptible Streptococcus pyogenes A3 incubated in CAMHB medium for 20 to 24 hrs by two-fold microbroth dilution method; format: functional
Staphylococcus aureus [21] = experiment: Antimicrobial activity against erythromycin-susceptible Staphylococcus aureus ATCC 29213 incubated in CAMHB medium for 20 hrs by two-fold microbroth dilution method; format: functional; settings: ATCC 29213, 20 h; how it was run: as §2
Staphylococcus aureus [22] = experiment: Antimicrobial activity against inducibly erythromycin-resistant Staphylococcus aureus PU32 expressing i-ermA incubated in CAMHB medium for 20 hrs by two-fold microbroth dilution method; format: functional; settings: PU32, 20 h
How it was run: (§4)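 Purified fresh Staphylococcus isolate at about 5×10^5 CFU/ml final in CAMHB, 35 °C for 20 h. […] Each run included ATCC strains and reference antibiotics as QC, plus an antibiotic-free growth control.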

Staphylococcus aureus [23] = experiment: Antimicrobial activity against constitutively erythromycin resistant Staphylococcus aureus PU20 expressing c-ermC incubated in CAMHB medium for 20 hrs by two-fold microbroth dilution method; format: functional; settings: PU20, 20 h; how it was run: as §4
Staphylococcus aureus [24] = experiment: Antimicrobial activity against inducibly erythromycin resistant Staphylococcus aureus PU64 expressing i-ermA incubated in CAMHB medium for 20 hrs by two-fold microbroth dilution method; format: functional; settings: PU64, 20 h; how it was run: as §4
[25] = test system: Staphylococcus epidermidis; experiment: Antimicrobial activity against Staphylococcus epidermidis E1 incubated in CAMHB medium for 20 hrs by two-fold microbroth dilution method; format: functional; settings: E1, 20 h; how it was run: as §2
Staphylococcus aureus [26] = experiment: Ratio of MBC to MIC for inducibly erythromycin-resistant and methicillin resistant Staphylococcus aureus PU32 expressing i-ermA; format: functional
Streptococcus pneumoniae [27] = experiment: Bactericidal activity against erythromycin-susceptible Streptococcus pneumoniae ATCC 49619 assessed as log reduction in bacterial CFU at 1 to 16XMIC incubated for 1 to 24 hrs by broth dilution method; format: functional
How it was run: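 Samples taken at 1, 2, 4, 6, 8, 12, 24 h, diluted and plated, colonies counted after 20-24 h at 35 °C; log CFU plotted against time. Detection limit 300 CFU/mL.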

Streptococcus pneumoniae [28] = experiment: Bactericidal activity against mef-encoded erythromycin resistant Streptococcus pneumoniae PU09 at 1 to 16xMIC incubated for 1 to 24 hrs by broth dilution method; format: functional, organism-based
How it was run: (§5)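 Samples were taken at 1, 2, 4, 6, 8, 12 and 24 h, diluted and subcultured at 35 °C for 20–24 h. Colonies were counted and log CFU plotted against time; detection limit 300 CFU/mL.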

Streptococcus pyogenes [29] = experiment: Bactericidal activity against inducibly erythromycin resistant Streptococcus pyogenes 01-968 expressing i-ermA at 1XMIC incubated for 12 hrs by broth dilution method; format: functional, organism-based; how it was run: as §5
Streptococcus pyogenes [30] = experiment: Bactericidal activity against inducibly erythromycin resistant Streptococcus pyogenes 01-968 expressing i-ermA at 1XMIC incubated for 24 hrs by broth dilution method; format: functional, organism-based; how it was run: as §5

Compound | MIC (Streptococcus pneumoniae [1]) | MIC (Streptococcus pneumoniae [2]) | MBC (Streptococcus pneumoniae [3]) | Ratio (Streptococcus pneumoniae [4]) | MBC (Streptococcus pneumoniae [5]) | Ratio (Streptococcus pneumoniae [6]) | MIC (Streptococcus pyogenes [7]) | MBC (Streptococcus pyogenes [8]) | Ratio (Streptococcus pyogenes [9]) | MIC (Staphylococcus aureus [10]) | MBC (Staphylococcus aureus [11]) | Ratio (Staphylococcus aureus [12]) | MIC (Staphylococcus aureus [13]) | MBC (Staphylococcus aureus [14]) | MIC (Moraxella catarrhalis [15]) | MBC (Moraxella catarrhalis [16]) | Ratio (Moraxella catarrhalis [17]) | other results
CC[C@H]1OC(=O)[C@H](C)[C@@H](OCC#Cc2ccc(-c3ccccn3)s2)[C@H](C)[C@@H](O[C@@H]2O[C@H](C)C[C@H](N(C)C)[C@H]2O)[C@](C)(OC)C[C@@H](C)/C(=N\OC)[C@H](C)[C@H]2OC(=O)O[C@@]21C | 4 µg/mL (≈ 4.75 µM) | 8 µg/mL (≈ 9.5 µM) | 16 µg/mL (≈ 19 µM) | 4 | 16 µg/mL (≈ 19 µM) | 2 | 8 µg/mL (≈ 9.5 µM) | 64 µg/mL (≈ 76 µM) | 8 | 256 µg/mL (≈ 304 µM) | 256 µg/mL (≈ 304 µM) | 1 | > 256 µg/mL | > 256 µg/mL | 4 µg/mL (≈ 4.75 µM) | 8 µg/mL (≈ 9.5 µM) | 2 | 
CC[C@H]1OC(=O)[C@H](C)C(=O)[C@H](C)[C@@H](O[C@@H]2O[C@H](C)C[C@H](N(C)C)[C@H]2O)[C@](C)(OC)C[C@@H](C)C(=O)[C@H](C)[C@H]2N(CCCCn3cnc(-c4cccnc4)c3)C(=O)O[C@]12C [TELITHROMYCIN] |  | 0.25 to 1 µg/mL (≈ 0.308 to 1.23 µM) | 0.031 to 0.125 µg/mL (≈ 0.0382 to 0.154 µM) | 1 - 4 | 1 to 4 µg/mL (≈ 1.23 to 4.93 µM) | 4 - 8 | 0.031 to 0.062 µg/mL (≈ 0.0382 to 0.0764 µM) | 0.13 to 0.5 µg/mL (≈ 0.16 to 0.616 µM) | 4 - 8 | > 256 µg/mL | > 256 µg/mL |  | 0.25 µg/mL (≈ 0.308 µM) | 1 to 2 µg/mL (≈ 1.23 to 2.46 µM) | 0.125 µg/mL (≈ 0.154 µM) | 0.5 µg/mL (≈ 0.616 µM) | 4 | MIC (Streptococcus pneumoniae [18]): ≤ 0.032 µg/mL; MIC (Streptococcus pyogenes [19]): 32 µg/mL (≈ 39.4 µM); MIC (Streptococcus pyogenes [20]): ≤ 0.032 µg/mL; MIC (Staphylococcus aureus [21]): 0.125 µg/mL (≈ 0.154 µM); MIC (Staphylococcus aureus [22]): 0.125 µg/mL (≈ 0.154 µM); MIC (Staphylococcus aureus [23]): > 256 µg/mL; MIC (Staphylococcus aureus [24]): 0.125 µg/mL (≈ 0.154 µM); MIC [25]: 0.125 µg/mL (≈ 0.154 µM); Ratio (Staphylococcus aureus [26]): >=4 - 8; Activity (Streptococcus pneumoniae [27]): 3 log10CFU; Activity (Streptococcus pneumoniae [28]): Active; Activity (Streptococcus pyogenes [29]): Active; Activity (Streptococcus pyogenes [30]): inactive
CC[C@H]1OC(=O)[C@H](C)[C@@H](OCC#Cc2ccc(C(=O)c3ccccc3)s2)[C@H](C)[C@@H](O[C@@H]2O[C@H](C)C[C@H](N(C)C)[C@H]2O)[C@](C)(OC)C[C@@H](C)/C(=N\OC)[C@H](C)[C@H]2OC(=O)O[C@@]21C | 8 µg/mL (≈ 9.21 µM) | 4 µg/mL (≈ 4.6 µM) | 16 µg/mL (≈ 18.4 µM) | 2 | 8 µg/mL (≈ 9.21 µM) |  | 4 µg/mL (≈ 4.6 µM) | 8 µg/mL (≈ 9.21 µM) | 2 | 32 µg/mL (≈ 36.8 µM) | > 256 µg/mL | >8 | > 256 µg/mL | > 256 µg/mL | 8 µg/mL (≈ 9.21 µM) | 16 µg/mL (≈ 18.4 µM) | 2 | 
CC[C@H]1OC(=O)[C@H](C)[C@@H](OCC#Cc2ccc(OCc3ccccc3)cc2)[C@H](C)[C@@H](O[C@@H]2O[C@H](C)C[C@H](N(C)C)[C@H]2O)[C@](C)(OC)C[C@@H](C)/C(=N\OC)[C@H](C)[C@H]2OC(=O)O[C@@]21C | 8 µg/mL (≈ 9.25 µM) | 8 µg/mL (≈ 9.25 µM) | 32 µg/mL (≈ 37 µM) | 4 | 16 µg/mL (≈ 18.5 µM) | 2 | 4 µg/mL (≈ 4.62 µM) | 8 µg/mL (≈ 9.25 µM) | 2 | 32 µg/mL (≈ 37 µM) | 256 µg/mL (≈ 296 µM) | 8 | > 256 µg/mL | > 256 µg/mL | 8 µg/mL (≈ 9.25 µM) | 8 µg/mL (≈ 9.25 µM) | 1 | 
